How the values were obtained:
[1] = Volume of distribution at steady state in C57BL/6 mouse at 2 mg/kg, po and 1 mg/kg, iv; assay type: ADME, organism-based; conditions: in vivo, read-out: Vdss
Outline: (§1)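 Pharmacokinetics in C57BL/6 mice: single dose 1 mg/kg iv or 2 mg/kg po.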

[2] = Oral bioavailability in C57BL/6 mouse at 2 mg/kg; assay type: ADME, organism-based; conditions: in vivo; outline: as §1
[3] = Plasma clearance in C57BL/6 mouse at 2 mg/kg, po and 1 mg/kg, iv; assay type: ADME, organism-based; outline: as §1
Mus musculus = assay: Reduction in plasma free fatty acid level in C57BL/6 mouse at 10 mg/kg, ip after 15 mins; assay type: functional; design: scale not given: the % may be the effect or the level left; conditions: route intraperitoneal
Outline: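 Male C57BL/6 mice, six per group, single 10 mpk ip dose; plasma free fatty acids measured 15 min after dosing and reported as percent reduction. Niacin given at 100 mpk ip as comparator.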

[4] = Half life in C57BL/6 mouse at 2 mg/kg, po and 1 mg/kg, iv; assay type: ADME, organism-based; conditions: in vivo; outline: as §1

Compound | Vd [1] [L/kg] | bioavailability [2] [%] | clearance [3] [mL/min/kg] | Activity (Mus musculus) [%] | half-life [4] [h]
O=C(O)c1n[nH]c2c1CC(c1cc(F)cc(F)c1F)C2 (centres undefined) | 9.3 | 53 | 24 | – | –
Cn1nccc1C1Cc2[nH]nc(C(=O)O)c2C1 (centres undefined) | 4.2 | 27 | 86 | 41 | 2.3
Fc1cc(F)c(F)c(C2Cc3[nH]nc(-c4nnn[nH]4)c3C2)c1 (centres undefined) | – | – | – | 21 | –
